Reference: ChEMBL document CHEMBL3745678, “Novel β-Carboline/Hydroxamic Acid Hybrids Targeting Both Histone Deacetylase and DNA Display High Anticancer Activity via Regulation of the p53 Signaling Pathway” (J Med Chem, 2015)
Active and inactive are the calls of the source. No cut-off for these calls is given here.

Experiments:
HCT-116 [1] = test: Induction of DNA damage in human HCT116 cells assessed as histone H2AX phosphorylation at S139 after 12 hrs by western blot analysis; type: functional, cell-based
Procedure, shortened: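 DNA-damage marker. HCT116 cells treated 12 h with compound or vehicle. Lysates immunoblotted with anti-H2AX S139ph, and β-actin served as the control. Relative levels were obtained by densitometric scanning; means ± SD of three separate experiments.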

HCT-116 [2] = test: Antiproliferative activity against human HCT116 cells assessed as cell death at 5 uM after 48 hrs by MTT assay; type: functional, cell-based
Procedure, shortened: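 HCT116 and rat IEC-18 cells incubated 48 h over a 0–5 µM range. Viability measured by MTT and expressed as % of control. GI50 taken from the inhibition curves; three independent experiments.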

[3] = molecular target: T1, Protein deacetylase HDAC6 (Homo sapiens, UniProt Q9UBN7); test: Inhibition of recombinant human HDAC6 using Boc-Lys (Ac)-AMC as substrate after 60 mins by fluorometric analysis
T1 sequence (Q9UBN7 whole entry): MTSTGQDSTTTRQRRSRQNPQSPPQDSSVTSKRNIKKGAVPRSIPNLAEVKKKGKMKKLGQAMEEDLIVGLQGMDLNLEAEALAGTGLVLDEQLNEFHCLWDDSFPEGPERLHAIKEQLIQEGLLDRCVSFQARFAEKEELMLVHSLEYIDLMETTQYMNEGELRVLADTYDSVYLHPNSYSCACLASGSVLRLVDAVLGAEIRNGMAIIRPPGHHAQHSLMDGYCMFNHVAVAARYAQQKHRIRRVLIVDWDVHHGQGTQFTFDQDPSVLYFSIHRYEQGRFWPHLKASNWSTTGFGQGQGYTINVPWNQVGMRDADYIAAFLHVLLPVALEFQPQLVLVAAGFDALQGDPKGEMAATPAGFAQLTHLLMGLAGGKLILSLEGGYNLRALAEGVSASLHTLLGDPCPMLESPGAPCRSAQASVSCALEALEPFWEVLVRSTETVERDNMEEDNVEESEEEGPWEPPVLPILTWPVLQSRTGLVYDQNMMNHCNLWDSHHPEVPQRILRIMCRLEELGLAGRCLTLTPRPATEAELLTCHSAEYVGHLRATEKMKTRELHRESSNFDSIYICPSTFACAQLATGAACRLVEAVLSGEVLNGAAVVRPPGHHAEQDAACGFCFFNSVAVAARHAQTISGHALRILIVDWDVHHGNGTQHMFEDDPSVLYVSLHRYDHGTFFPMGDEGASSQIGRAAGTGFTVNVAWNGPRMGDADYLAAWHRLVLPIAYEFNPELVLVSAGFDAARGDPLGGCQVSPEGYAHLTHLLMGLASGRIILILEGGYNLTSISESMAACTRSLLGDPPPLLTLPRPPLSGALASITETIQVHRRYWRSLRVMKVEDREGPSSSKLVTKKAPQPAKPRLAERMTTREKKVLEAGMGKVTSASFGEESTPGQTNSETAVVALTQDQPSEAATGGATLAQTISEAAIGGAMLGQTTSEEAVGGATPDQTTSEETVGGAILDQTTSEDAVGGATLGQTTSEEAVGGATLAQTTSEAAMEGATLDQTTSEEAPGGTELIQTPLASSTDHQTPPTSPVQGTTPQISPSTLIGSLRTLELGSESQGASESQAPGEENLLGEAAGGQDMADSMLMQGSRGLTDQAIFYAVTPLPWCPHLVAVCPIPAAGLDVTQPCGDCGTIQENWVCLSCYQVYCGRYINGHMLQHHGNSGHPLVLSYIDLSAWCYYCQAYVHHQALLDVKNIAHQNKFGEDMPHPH

[4] = molecular target: Cellular tumor antigen p53 (Homo sapiens) (UniProt P04637); test: Activation of p53 in human HCT116 cells assessed as p53 phosphorylation at ser15 residue at 0.1 to 5 uM after 12 hrs by western blot analysis; type: cell-based; conditions: HCT-116
Procedure, shortened: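 HCT116 cells exposed 12 h to compound or vehicle, then lysed on ice in PBS with 1% NP-40, 0.5% deoxycholate, 0.1% SDS and protease inhibitors. Up to 50 µg protein run on SDS-PAGE and immunoblotted for phospho-p53 (Ser15), p53 and p21. Bands quantified by densitometry against β-actin; mean ± SD of three experiments.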

Mus musculus [5] = test: Acute toxicity in ICR mouse assessed as death at 240 to 300 mg/kg, ip measured after 3 days; type: organism-based; conditions: in vivo, 72 h
Procedure, shortened: (§1)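 Female ICR mice, single intraperitoneal injection at 585.9, 468.8, […], 300 or 240 mg/kg, or vehicle control, n = 10 per group. Deaths counted at 1 h, 4 h, daily on days 1-4 and over days 5-14. Eating, drinking, body weight and activity observed for 14 days, with survival (%) taken on day 14. LD50 calculated from mortality.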

[6] = Antiproliferative activity against human HCT116 cells assessed as cell viability after 48 hrs by MTT assay; type: functional, cell-based, HCT-116; conditions: Homo sapiens, HCT-116, 48 h
[7] = Upregulation of Bax expression in human HCT116 cells after 48 hrs by western blot analysis; type: functional, cell-based; conditions: HCT-116
Procedure, shortened: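 HCT116 cells treated 48 h with or without compound. Western blots probed for Bax, Bcl-2, cleaved caspase-3 and PARP. Band intensities relative to β-actin by densitometry; means ± SD from three separate experiments.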

Mus musculus [8] = test: Acute toxicity in ICR mouse assessed as death at 240 to 375 mg/kg, ip measured after 2 days; type: organism-based; conditions: in vivo, 48 h; procedure, shortened: as §1
Mus musculus [9] = test: Acute toxicity in ICR mouse assessed as abnormality in drinking at 240 mg/kg, ip measured for 14 days; type: organism-based; conditions: in vivo, 336 h; procedure, shortened: as §1
Mus musculus [10] = test: Acute toxicity in ICR mouse assessed as death at 468.8 mg/kg, ip measured after 5 to 14 days; type: organism-based; conditions: in vivo; procedure, shortened: as §1
[11] = molecular target: Histone deacetylase (Homo sapiens) (UniProt Q13547+O15379+Q9UBN7+Q92769+Q9UQL6+Q8WUI4+Q9BY41+Q96DB2+P56524+Q9UKV0+Q969S8); test: Inhibition of HDAC in human HCT116 cells assessed as increase in acetyl-histone H3 expression after 48 hrs by immunoblotting analysis; type: cell-based; conditions: HCT-116
Procedure, shortened: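 HCT116 cells treated 48 h with compound, SAHA or vehicle. Lysates probed by immunoblot for acetyl-histone H3 and acetyl-α-tubulin, with β-actin as loading control. Relative levels by densitometric scanning; means ± SD of three experiments.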

Histone deacetylase = test: Inhibition of HDAC in human HeLa cell nuclear extract using Boc-Lys (Ac)-AMC as substrate after 60 mins by fluorometric analysis; type: cell-based
HCT-116 [12] = test: Induction of apoptosis in human HCT116 cells at 1 uM after 48 hrs by annexin V-FITC/propidium iodide staining-based flow cytometric analysis; type: functional
Procedure, shortened: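 HCT116 cells cultured overnight, then exposed in triplicate for 48 h to 0.1, 1.0 or 5.0 µM, SAHA 5.0 µM or vehicle. Stained with FITC-Annexin V/PI for 15 min at room temperature.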

Cellular tumor antigen p53 (Homo sapiens), sequence (P04637 whole entry, looked up): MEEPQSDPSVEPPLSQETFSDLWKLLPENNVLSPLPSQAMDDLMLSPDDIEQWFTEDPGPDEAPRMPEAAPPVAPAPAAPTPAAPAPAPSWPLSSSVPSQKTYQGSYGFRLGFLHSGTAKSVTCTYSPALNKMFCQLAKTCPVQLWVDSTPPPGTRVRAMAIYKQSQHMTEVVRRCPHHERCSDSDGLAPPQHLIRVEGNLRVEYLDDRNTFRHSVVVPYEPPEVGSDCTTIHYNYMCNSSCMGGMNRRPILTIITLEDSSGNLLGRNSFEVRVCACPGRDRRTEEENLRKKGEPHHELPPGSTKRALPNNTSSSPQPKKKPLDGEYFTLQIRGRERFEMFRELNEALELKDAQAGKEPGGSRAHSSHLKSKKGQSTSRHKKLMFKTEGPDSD

## COc1ccc(-c2nc(NC(=O)NCCCC(=O)NO)cc3c2[nH]c2ccccc23)cc1
HCT-116 [1]
  Activity: Dose-dependent effect
HCT-116 [2]
  Activity: Active
[3]
  IC50: 34 nM
[4]
  Activity: Active
Mus musculus [5]
  Activity: Non-toxic
[6]
  GI50: 1170 nM
  IC50: 830 nM
[7]
  Activity: Dose-dependent effect
Mus musculus [8]
  Activity: Non-toxic
Mus musculus [9]
  Activity: Non-toxic
Mus musculus [10]
  Activity: Non-toxic
[11]
  inhibition: Dose-dependent effect
Histone deacetylase
  IC50: 0.27 µM
HCT-116 [12]
  Activity: 41.3%
